# According to ChEMBL document CHEMBL4842317, “Discovery of novel 3-hydroxyandrosta-5,7-Diene-17-Carboxylic acid derivatives as anti-inflammatory bowel diseases (IBD) agents” (Eur J Med Chem, 2021):
# Calls of active or inactive are those of the source. The rule behind the calls is not given here.
# Columns and labels:
# RAW264.7 [1] = assay: Antiinflammatory activity against mouse RAW264.7 cells assessed as inhibition of LPS-induced iNOS mRNA expression at 20 uM incubated for 8 hrs in presence of LPS by qRT-PCR analysis; type: functional, cell-based
# Summary of the method: (§1)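 RAW 264.7 cells are grown 12 h in six-well plates, then exposed to LPS (100 ng/ml) plus compound for 8 h. Reverse transcription is followed by SYBR Green qPCR with GAPDH as internal control. Relative expression is calculated by 2^-ΔΔCT versus the untreated control. Mean + SD from three independent experiments.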
# RAW264.7 [2] = assay: Antiinflammatory activity against mouse RAW264.7 cells assessed as inhibition of LPS-induced COX2 mRNA expression incubated for 8 hrs in presence of LPS by qRT-PCR analysis; type: functional, cell-based; conditions: dose 0.31-20 µM; summary of the method: as §1
# Mus musculus [3] = assay: Antiinflammatory activity against DSS-induced colitis C57BL/6 mouse assessed as decrease in p-IkB alpha level in colon at 50 mg/kg, ip administered for 7 days by western blot analysis; type: functional, organism-based; conditions: time 7.0 day
# Summary of the method: (§2)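 Male C57BL/6 mice, 6 weeks old, 5 per group, given 3.5% DSS solution plus daily intraperitoneal drug (100 μL, in saline/castor oil/ethanol/DMSO 70:10:15:5) for 7 days. Colons collected after sacrifice. IL-1β is normalised per milligram of colonic protein. p-IκB-α and p-p65 in colonic protein are measured by Western blot. Bars give mean + SD.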
# RAW264.7 [4] = assay: Antiinflammatory activity against mouse RAW264.7 cells assessed as decrease in LPS-induced IL-6 mRNA expression at 20 uM in presence of LPS by qRT-PCR analysis; type: functional, cell-based; summary of the method: as §1
# RAW264.7 [5] = assay: Antiinflammatory activity against mouse RAW264.7 cells assessed as decrease in LPS-induced NF-kappB mRNA expression at 20 uM in presence of LPS by qRT-PCR analysis; type: functional, cell-based; summary of the method: as §1
# Mus musculus [6] = assay: Antiinflammatory activity against DSS-induced colitis C57BL/6 mouse assessed as decrease in p-p65 level in colon at 25 mg/kg, ip administered for 7 days by western blot analysis; type: functional, organism-based; conditions: time 7.0 day; summary of the method: as §2
# RAW264.7 [7] = assay: Antiinflammatory activity against mouse RAW264.7 cells assessed as inhibition of LPS-induced IL-6 production measured after 24 hrs in presence of LPS by ELISA; type: functional, cell-based; conditions: dose 0.31-20 µM
# Summary of the method: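 RAW 264.7 cells are seeded at 2 × 10^5 per well, grown 12 h, and given 100 ng/mL LPS with compound at 0.31 to 20 μM for 24 h. Supernatant IL-1β and IL-6 are quantified by ELISA. Mean + SD, n = 3.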
# RAW264.7 [8] = assay: Cytotoxicity against mouse RAW264.7 cells assessed as reduction in cell viability at 3 to 100 uM incubated for 24 hrs in presence of LPS by MTT assay; type: cell-based; conditions: raw264.7, 24 h, dose 3-100 µM
# Summary of the method: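 RAW 264.7 cells are seeded at 1.0 × 10^4 per well and incubated overnight. Compounds are added at concentrations from 100 μM downward, with or without LPS (100 ng/mL), for 24 h. MTT (0.5 mg/mL) is added for 4 h and the formazan is dissolved in DMSO for the read-out.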
# Mus musculus [9] = assay: Antiinflammatory activity against DSS-induced colitis C57BL/6 mouse model assessed as dispersed CD86-positive cells in colon at 25 to 100 mg/kg, ip administered for 7 days by hematoxylin and eosin staining based microscopic analysis; type: functional, organism-based; conditions: dose 25-100 mg/kg, time 7.0 day
# Summary of the method: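 DSS colitis (3.5% DSS, male C57BL/6 mice, n=5 per group) with 7-day intraperitoneal dosing in saline/castor oil/ethanol/DMSO vehicle. Colons are fixed in formalin, paraffin-embedded and stained with H&E (viewed at 200X). Separately, sections undergo CD86 immunohistochemistry (citrate antigen retrieval, 3% H2O2 block, 1:200 primary and HRP secondary, hematoxylin counterstain) viewed at 400X.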
# RAW264.7 [10] = assay: Antiinflammatory activity against mouse RAW264.7 cells assessed as decrease in LPS-induced IL-1beta mRNA expression at 20 uM in presence of LPS by qRT-PCR analysis; type: functional, cell-based; summary of the method: as §1
compound,measurement,setting,value
C[C@]12CC[C@H]3[C@@H](CC=C4C[C@@H](O)CC[C@@]43C)[C@@H]1CC[C@@H]2C(=O)n1ccnc1,Activity,RAW264.7 [1],Active
same,Activity,RAW264.7 [2],Dose-Dependent Effect
same,Activity,Mus musculus [3],Active
same,Activity,RAW264.7 [4],Active
same,Activity,RAW264.7 [5],Active
same,Activity,Mus musculus [6],Active
same,Activity,RAW264.7 [7],Dose-Dependent Effect
same,Activity,RAW264.7 [8],Non-Toxic
same,Activity,Mus musculus [9],Active
same,Activity,RAW264.7 [10],Active
